Results published in ChEMBL document CHEMBL2417509, “Synthesis and biological evaluation of prodigiosene conjugates of porphyrin, estrone and 4-hydroxytamoxifen” (2013).

Experiments:
Format in all cases: functional
[1] = tested on: PC-3; experiment: Cytotoxicity against human PC3 cells after 2 days by sulforhodamine B assay; details: PC-3, 48 h
In short: (§1)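 NCI60 multi-dose screen, 59 human tumour lines available. Cells exposed to compound across a 5-log mol/L concentration range for 2 days, then fixed and stained with sulphorhodamine B, optical density read. Growth inhibition calculated against time-zero control and untreated cells. GI50 derived from the dose series, average of two replicates.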

[2] = tested on: RXF 393; experiment: Cytotoxicity against human RXF393 cells after 2 days by sulforhodamine B assay; details: RXF 393, 48 h; in short: as §1
[3] = tested on: ACHN; experiment: Cytotoxicity against human ACHN cells after 2 days by sulforhodamine B assay; details: 48 h; in short: as §1
[4] = tested on: OVCAR-8; experiment: Cytotoxicity against human OVCAR8 cells after 2 days by sulforhodamine B assay; details: OVCAR-8, 48 h; in short: as §1
[5] = tested on: OVCAR-3; experiment: Cytotoxicity against human OVCAR3 cells after 2 days by sulforhodamine B assay; details: OVCAR-3, 48 h; in short: as §1
[6] = tested on: IGROV-1; experiment: Cytotoxicity against human IGROV1 cells after 2 days by sulforhodamine B assay; details: IGROV-1, 48 h; in short: as §1
[7] = tested on: UACC-62; experiment: Cytotoxicity against human UACC62 cells after 2 days by sulforhodamine B assay; details: UACC-62, 48 h
In short: (§2)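 NCI DTP NCI60 multi-dose screen (59 human tumour lines available). Cells exposed to compound over a 5-log mol/L concentration range for 2 days, then fixed and stained with sulphorhodamine B, with optical density read. Growth inhibition calculated relative to time-zero cells and untreated cells, giving GI50 (half-maximal growth inhibition concentration). Average of two replicates.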

[8] = tested on: UACC-257; experiment: Cytotoxicity against human UACC257 cells after 2 days by sulforhodamine B assay; details: UACC-257, 48 h; in short: as §2
[9] = tested on: SK-MEL-5; experiment: Cytotoxicity against human SK-MEL-5 cells after 2 days by sulforhodamine B assay; details: SK-MEL-5, 48 h; in short: as §1
[10] = tested on: SK-MEL-28; experiment: Cytotoxicity against human SK-MEL-28 cells after 2 days by sulforhodamine B assay; details: SK-MEL-28, 48 h; in short: as §1
[11] = tested on: SK-MEL-2; experiment: Cytotoxicity against human SK-MEL-2 cells after 2 days by sulforhodamine B assay; details: SK-MEL-2, 48 h; in short: as §1
[12] = tested on: Malme-3M; experiment: Cytotoxicity against human MALME-3M cells after 2 days by sulforhodamine B assay; details: 48 h; in short: as §1
[13] = tested on: SNB-75; experiment: Cytotoxicity against human SNB75 cells after 2 days by sulforhodamine B assay; details: SNB-75, 48 h; in short: as §2
[14] = tested on: SW-620; experiment: Cytotoxicity against human SW620 cells after 2 days by sulforhodamine B assay; details: SW-620, 48 h; in short: as §2
[15] = tested on: KM12; experiment: Cytotoxicity against human KM12 cells after 2 days by sulforhodamine B assay; details: KM12, 48 h; in short: as §1
[16] = tested on: HCT-15; experiment: Cytotoxicity against human HCT15 cells after 2 days by sulforhodamine B assay; details: HCT-15, 48 h; in short: as §1
[17] = tested on: HCC 2998; experiment: Cytotoxicity against human HCC2998 cells after 2 days by sulforhodamine B assay; details: HCC 2998, 48 h; in short: as §1
[18] = tested on: COLO 205; experiment: Cytotoxicity against human COLO205 cells after 2 days by sulforhodamine B assay; details: COLO 205, 48 h; in short: as §1
[19] = tested on: NCI-H226; experiment: Cytotoxicity against human NCI-H226 cells after 2 days by sulforhodamine B assay; details: NCI-H226, 48 h; in short: as §1
[20] = tested on: HOP-62; experiment: Cytotoxicity against human HOP62 cells after 2 days by sulforhodamine B assay; details: HOP-62, 48 h; in short: as §1
[21] = tested on: RPMI-8226; experiment: Cytotoxicity against human RPMI8226 cells after 2 days by sulforhodamine B assay; details: RPMI-8226, 48 h; in short: as §1
[22] = tested on: SR; experiment: Cytotoxicity against human SR cells after 2 days by sulforhodamine B assay; details: 48 h; in short: as §2
[23] = tested on: K562; experiment: Cytotoxicity against human K562 cells after 2 days by sulforhodamine B assay; details: K562, 48 h; in short: as §1
[24] = tested on: HL-60(TB); experiment: Cytotoxicity against human HL-60(TB) cells after 2 days by sulforhodamine B assay; details: HL-60, 48 h
In short: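 NCI60 multi-dose screen: cells exposed to compound over a 5-log mol/L concentration range for 2 days, then fixed and stained with sulphorhodamine B and optical density read. Growth inhibition calculated relative to time-zero control and untreated cells; GI50 reported as average of two replicates.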

[25] = tested on: CCRF-CEM; experiment: Cytotoxicity against human CCRF-CEM cells after 2 days by sulforhodamine B assay; details: 48 h; in short: as §1
[26] = Cytotoxicity against human Hs578T cells after 2 days by sulforhodamine B assay; details: Hs-578T, 48 h; in short: as §1
[27] = tested on: BT-549; experiment: Cytotoxicity against human BT549 cells after 2 days by sulforhodamine B assay; details: BT-549, 48 h; in short: as §1
[28] = tested on: MDA-MB-231; experiment: Cytotoxicity against human MDA-MB-231 cells after 2 days by sulforhodamine B assay; details: MDA-MB-231, 48 h; in short: as §1
[29] = tested on: MCF7; experiment: Cytotoxicity against human MCF7 cells after 2 days by sulforhodamine B assay; details: MCF7, 48 h; in short: as §1
[30] = tested on: UO-31; experiment: Cytotoxicity against human UO31 cells after 2 days by sulforhodamine B assay; details: UO-31, 48 h; in short: as §2
[31] = read-out: LC50 (the source's name)

**Q.** Which results are given for CC/C(=C(/c1ccc(OCCN(C)C)cc1)c1ccc(OC(=O)CCC(=O)C2=C(C)/C(=C/c3[nH]c(-c4ccc[nH]4)cc3OC)N=C2C)cc1)c1ccccc1?
**A.** GI50 [1]: 1.78 µM; LC50 (concentration killing 50% of cells) [1]: 51.1 µM; TGI [1]: 17.2 µM; GI50 [2]: 2.35 µM; LC50 (concentration killing 50% of cells) [2]: 73.3 µM; TGI [2]: 13 µM; GI50 [3]: 2.61 µM; LC50 (concentration killing 50% of cells) [3]: > 100 µM; TGI [3]: 17.1 µM; GI50 [4]: 2.76 µM; LC50 [4]: 68 µM; TGI [4]: 10.9 µM; GI50 [5]: 2.11 µM; LC50 [5]: 38.7 µM; TGI [5]: 10.6 µM; GI50 [6]: 3.66 µM; LC50 [6]: > 100 µM; TGI [6]: 15.3 µM; GI50 [7]: 1.81 µM; TGI [7]: 3.78 µM; CC50 [7, 31]: 7.88 µM; GI50 [8]: 3.39 µM; TGI [8]: 14.8 µM; CC50 [8, 31]: 79.7 µM; GI50 [9]: 1.53 µM; LC50 (concentration killing 50% of cells) [9]: 5.25 µM; TGI [9]: 3.22 µM; GI50 [10]: 2.94 µM; LC50 [10]: 46.3 µM; TGI [10]: 12.7 µM; GI50 [11]: 2.45 µM; LC50 [11]: 25.3 µM; TGI [11]: 6.42 µM; GI50 [12]: 2.73 µM; LC50 [12]: 78.4 µM; TGI [12]: 6.53 µM; GI50 [13]: 2.47 µM; LC50 (concentration killing 50% of starting cells) [13]: 62.9 µM; TGI [13]: 9.92 µM; GI50 [14]: 0.76 µM; LC50 (concentration killing 50% of cells) [14]: > 100 µM; TGI [14]: 2.6 µM; GI50 [15]: 1.2 µM; LC50 [15]: 46.8 µM; TGI [15]: 10.8 µM; GI50 [16]: 0.93 µM; LC50 [16]: > 100 µM; TGI [16]: 4.58 µM; GI50 [17]: 3.83 µM; LC50 (50% lethal concentration) [17]: 39.9 µM; TGI [17]: 14.3 µM; GI50 [18]: 1.9 µM; LC50 (concentration killing 50% of cells) [18]: > 100 µM; TGI [18]: 7.26 µM; GI50 [19]: 6.53 µM; LC50 [19]: > 100 µM; TGI [19]: 25.2 µM; GI50 [20]: 1.43 µM; TGI [20]: 4.07 µM; CC50 [20, 31]: 49 µM; GI50 [21]: 1.65 µM; LC50 (concentration killing 50% of cells present at time zero) [21]: > 100 µM; TGI [21]: 5.64 µM; GI50 [22]: 0.69 µM; LC50 (concentration giving 50% net cell kill) [22]: > 100 µM; TGI [22]: 5.43 µM; GI50 [23]: 2.39 µM; LC50 (concentration killing 50% of cells) [23]: > 100 µM; TGI [23]: 6.4 µM; GI50 [24]: 3.16 µM; TGI [24]: 8.98 µM; CC50 [24, 31]: > 100 µM; GI50 [25]: 0.43 µM; TGI [25]: 7.21 µM; CC50 [25, 31]: > 100 µM; GI50 [26]: 1.15 µM; TGI [26]: 4.68 µM; CC50 [26, 31]: 64.6 µM; GI50 [27]: 4.29 µM; LC50 (concentration killing 50% of cells present at time zero) [27]: 66.9 µM; TGI [27]: 21.5 µM; GI50 [28]: 0.45 µM; LC50 [28]: 20.3 µM; TGI [28]: 2.43 µM; GI50 [29]: 0.03 µM; LC50 (concentration giving 50% net cell kill) [29]: 39.9 µM; TGI [29]: 2.81 µM; GI50 [30]: 1.7 µM; LC50 [30]: 30.1 µM; TGI [30]: 5.1 µM
